ChEMBL document CHEMBL1671834, “Novel 3-aryl indoles as progesterone receptor antagonists for uterine fibroids” (ACS Med Chem Lett, 2011)
Active and inactive are the calls of the source. The calls are words filed in the database; no cut-off is given here.

How the values were obtained:
[1] = biological target: T1, Progesterone receptor (Homo sapiens, UniProt P06401); assay: Displacement of [3H]methyltrienolone from human progesterone receptor expressed in HEK293 cells; type: cell-based
T1 sequence (P06401 whole entry): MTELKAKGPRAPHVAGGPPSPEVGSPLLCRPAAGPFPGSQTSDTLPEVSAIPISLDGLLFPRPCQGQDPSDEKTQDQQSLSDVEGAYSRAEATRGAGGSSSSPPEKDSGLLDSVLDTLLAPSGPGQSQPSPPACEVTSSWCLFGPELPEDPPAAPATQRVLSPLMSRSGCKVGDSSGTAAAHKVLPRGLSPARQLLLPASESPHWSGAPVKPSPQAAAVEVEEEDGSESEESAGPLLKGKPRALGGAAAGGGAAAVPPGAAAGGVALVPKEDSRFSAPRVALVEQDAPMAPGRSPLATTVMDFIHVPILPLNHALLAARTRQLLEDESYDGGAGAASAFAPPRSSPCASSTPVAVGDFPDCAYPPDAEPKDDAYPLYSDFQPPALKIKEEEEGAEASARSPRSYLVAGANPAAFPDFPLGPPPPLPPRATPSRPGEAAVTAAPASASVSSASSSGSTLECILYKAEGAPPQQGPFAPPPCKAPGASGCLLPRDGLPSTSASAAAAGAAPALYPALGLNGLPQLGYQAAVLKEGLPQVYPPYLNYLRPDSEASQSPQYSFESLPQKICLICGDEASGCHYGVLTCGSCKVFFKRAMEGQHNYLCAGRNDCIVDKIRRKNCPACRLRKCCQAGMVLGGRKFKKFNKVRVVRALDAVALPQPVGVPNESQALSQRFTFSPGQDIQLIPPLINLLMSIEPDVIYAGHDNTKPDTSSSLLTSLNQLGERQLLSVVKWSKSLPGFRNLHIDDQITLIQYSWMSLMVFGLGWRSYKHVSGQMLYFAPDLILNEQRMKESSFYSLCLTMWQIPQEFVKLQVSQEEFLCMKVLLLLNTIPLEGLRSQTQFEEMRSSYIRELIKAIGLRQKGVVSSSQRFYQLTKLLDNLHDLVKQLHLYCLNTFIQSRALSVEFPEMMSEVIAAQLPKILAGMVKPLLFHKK
Outline: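 Competitive binding to recombinant full-length human receptors against tritium-labelled standards. Values are geometric means of at least duplicate determinations.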

[2] = biological target: T1, Progesterone receptor; assay: Antagonist activity at human progesterone receptor expressed in HEK293 cells assessed as inhibition of […]-induced transcriptional activity by GRE-driven luciferase reporter gene assay; type: functional, cell-based
Outline: (§1)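 Transcription assay in HEK293 cells cotransfected with full-length human receptor. Values are geometric means of at least duplicate determinations.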

[3] = biological target: T2, Progesterone receptor (Homo sapiens) (UniProt P06401); assay: Antagonist activity at human progesterone receptor expressed in HEK293 cells assessed as inhibition of […]-induced transcriptional activity by GRE-driven luciferase reporter gene assay relative to untreated control; type: functional, cell-based; design: concentration or dose not given beside the values; conditions: concentration not given here; outline: as §1
T2 sequence (whole entry): T1 sequence (P06401 whole entry)

[4] = biological target: T3, Mineralocorticoid receptor (Homo sapiens, UniProt P08235); assay: Antagonist activity at human mineralocorticoid receptor expressed in HEK293 cells assessed as inhibition of […]-induced transcriptional activity by GRE-driven luciferase reporter gene assay; type: functional, cell-based; outline: as §1
T3 sequence (P08235 whole entry): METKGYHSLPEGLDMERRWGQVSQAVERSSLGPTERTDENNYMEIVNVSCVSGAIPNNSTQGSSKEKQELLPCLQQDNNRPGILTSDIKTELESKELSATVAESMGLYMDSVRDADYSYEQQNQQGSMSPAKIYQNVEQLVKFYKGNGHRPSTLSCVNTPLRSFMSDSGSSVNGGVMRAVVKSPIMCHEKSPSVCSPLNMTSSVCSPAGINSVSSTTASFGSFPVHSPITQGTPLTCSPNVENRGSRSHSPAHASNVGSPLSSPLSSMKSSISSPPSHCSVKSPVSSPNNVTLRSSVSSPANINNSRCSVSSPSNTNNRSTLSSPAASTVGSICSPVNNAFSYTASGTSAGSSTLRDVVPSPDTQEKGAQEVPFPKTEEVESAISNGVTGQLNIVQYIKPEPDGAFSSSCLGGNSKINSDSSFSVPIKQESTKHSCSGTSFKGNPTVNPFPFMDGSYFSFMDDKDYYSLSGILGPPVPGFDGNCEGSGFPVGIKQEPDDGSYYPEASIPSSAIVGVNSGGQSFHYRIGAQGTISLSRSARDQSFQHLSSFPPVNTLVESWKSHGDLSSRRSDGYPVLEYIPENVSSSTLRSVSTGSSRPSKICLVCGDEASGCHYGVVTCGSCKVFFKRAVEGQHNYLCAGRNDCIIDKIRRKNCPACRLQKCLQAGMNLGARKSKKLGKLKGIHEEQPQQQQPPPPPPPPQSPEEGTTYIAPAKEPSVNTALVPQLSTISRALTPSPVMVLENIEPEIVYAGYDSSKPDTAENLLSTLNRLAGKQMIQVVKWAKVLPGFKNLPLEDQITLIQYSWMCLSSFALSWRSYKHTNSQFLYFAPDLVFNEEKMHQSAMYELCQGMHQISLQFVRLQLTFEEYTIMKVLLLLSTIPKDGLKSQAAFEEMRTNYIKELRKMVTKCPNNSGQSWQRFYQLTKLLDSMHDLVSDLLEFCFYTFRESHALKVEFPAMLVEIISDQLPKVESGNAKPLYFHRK

[5] = biological target: T4, Mineralocorticoid receptor (Homo sapiens) (UniProt P08235); assay: Antagonist activity at human mineralocorticoid receptor expressed in HEK293 cells assessed as inhibition of […]-induced transcriptional activity by GRE-driven luciferase reporter gene assay relative to untreated control; type: functional, cell-based; design: concentration or dose not given beside the values; conditions: concentration not given here; outline: as §1
T4 sequence (whole entry): T3 sequence (P08235 whole entry)

[6] = test system: Rattus norvegicus; assay: Antagonist activity at progesterone receptor in orally dosed ovariectomized Sprague-Dawley rat assessed as reversal of R5020-induced down-regulation of estradiol-induced increase in complement 3 mRNA expression by C3 rat uterine assay; type: functional; conditions: po
Outline: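 Ovariectomized rats dosed orally (mg/kg dose response). Estrogen (E2, 0.05 mg/kg) induces complement C3 mRNA in uterus. Progestin R5020 (0.1 mg/kg) down-regulates it. Read-out is reversal of the R5020 effect, expressed as fold over asoprisnil (5 mg/kg). ED50 derived from the dose response.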

[7] = test system: Oryctolagus cuniculus; assay: Antagonist activity at progesterone receptor in estrogen-primed immature New Zealand White rabbit assessed as inhibition of progesterone-induced endometrial transformation at 1 mg/kg, sc by McPhail assay; type: functional, organism-based; design: dose 1 mg/kg
Outline: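 Immature rabbits primed with estrogen, given progesterone 1 mg/kg with test compound at various sc doses. Endometrial transformation scored by McPhail Index.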

[8] = test system: Oryctolagus cuniculus; assay: Agonist activity at progesterone receptor in estrogen-primed immature New Zealand White rabbit assessed as stimulation of progesterone-induced endometrial transformation at 30 mg/kg, sc by McPhail assay; type: functional, organism-based; design: dose 30 mg/kg
Outline: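 Immature rabbits primed with estrogen, dosed sc without progesterone. Endometrial transformation scored by McPhail Index.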

[9] = Oral bioavailability in rat; type: ADME, organism-based; conditions: in vivo
Outline: (§2)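 Compound given to rats as an oral suspension. Bioavailability, tmax, elimination half-life, volume of distribution and clearance determined.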

[10] = Tmax in rat; type: ADME, organism-based; conditions: in vivo; outline: as §2
[11] = Elimination half life in rat; type: ADME, organism-based; conditions: in vivo; outline: as §2
[12] = Volume of distribution in rat; type: ADME, organism-based; conditions: in vivo; outline: as §2
[13] = Clearance in rat; type: ADME, organism-based; conditions: in vivo; outline: as §2

Structure (SMILES) | Ki [1] [µM] | IC50 [2] [µM] | inhibition [3] [%] | IC50 [4] [µM] | inhibition [5] [%] | ED50 [6] [mg/kg] | Activity [7] | Activity [8] | bioavailability [9] [%] | Tmax [10] [h] | half-life [11] [h] | Vd [12] [L/kg] | clearance [13] [mL/min/kg]
Cc1cc(-c2cn(C(C)C)c3cc(NS(C)(=O)=O)ccc23)ccc1C#N | 0.000298 | 0.00338 | 95.8 | > 10 | 56 |  |  |  |  |  |  |  | 
COc1ccc(C(c2ccccc2)c2c[nH]c3ccccc23)cc1 (stereo not drawn) | 0.478 | 3.72 | 86.5 | > 10 | 40.8 |  |  |  |  |  |  |  | 
Cn1cc(-c2ccc(C#N)cc2)c2ccc(NS(C)(=O)=O)cc21 | 0.028 | 0.485 | 87.8 | > 10 | -2.2 |  |  |  |  |  |  |  | 
CC[C@@H](C)n1cc(-c2ccc(C#N)cc2)c2ccc(NS(C)(=O)=O)cc21 | 0.000834 | 0.00992 | 96.2 | > 10 | 39.2 |  |  |  |  |  |  |  | 
CCn1cc(-c2ccc(C#N)cc2)c2ccc(NS(C)(=O)=O)cc21 | 0.00423 | 0.0126 | 97 | > 10 | 23.8 |  |  |  |  |  |  |  | 
CC[C@H](C)n1cc(-c2ccc(C#N)cc2)c2ccc(NS(C)(=O)=O)cc21 | 0.00032 | 0.00389 | 96.8 | 9.8 | 43.4 |  |  |  |  |  |  |  | 
CC(C)n1cc(-c2ccc(C#N)c(F)c2)c2ccc(NS(C)(=O)=O)cc21 | 0.000214 | 0.00229 | 94.9 | 8.15 | 50.2 | 0.33 | Active | Active | 31.4 | 4 | 19.8 | 2.3 | 2.5
COc1cc(-c2cn(C(C)C)c3cc(NS(C)(=O)=O)ccc23)ccc1C#N | 0.00145 | 0.00728 | 97.4 | 2.42 | 35.8 |  |  |  |  |  |  |  | 
CC(c1ccc(F)cc1)(c1c[nH]c2c(NS(C)(=O)=O)cccc12)C1CC1 (stereo not drawn) | 0.454 | 0.765 | 91.7 | 0.0641 | 76.3 |  |  |  |  |  |  |  | 
CC(C)n1cc(-c2ccc(C#N)cc2)c2ccc(NS(C)(=O)=O)cc21 | 0.000795 | 0.00681 | 96.2 | > 10 | 36.6 |  |  |  |  |  |  |  | 
